# High-throughput results deposited in PubChem BioAssay by several laboratories.
# Most compounds without a hit are left out; they make up all but 9.8% or so of the library.
# PMI act = activators of human phosphomannose isomerase | P34949 | purified human PMI, coupled resazurin fluorescence, 20 min; stronger effect = higher value; 1 = vehicle control, 0 substrate-free wells | activation factor at 20 µM | 190,000 compounds, 0.005% hits | AID 1214;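 active = activation factor of 2 or more at 20 µM, relative to plate controls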
# Target sequence (P34949 whole entry, looked up): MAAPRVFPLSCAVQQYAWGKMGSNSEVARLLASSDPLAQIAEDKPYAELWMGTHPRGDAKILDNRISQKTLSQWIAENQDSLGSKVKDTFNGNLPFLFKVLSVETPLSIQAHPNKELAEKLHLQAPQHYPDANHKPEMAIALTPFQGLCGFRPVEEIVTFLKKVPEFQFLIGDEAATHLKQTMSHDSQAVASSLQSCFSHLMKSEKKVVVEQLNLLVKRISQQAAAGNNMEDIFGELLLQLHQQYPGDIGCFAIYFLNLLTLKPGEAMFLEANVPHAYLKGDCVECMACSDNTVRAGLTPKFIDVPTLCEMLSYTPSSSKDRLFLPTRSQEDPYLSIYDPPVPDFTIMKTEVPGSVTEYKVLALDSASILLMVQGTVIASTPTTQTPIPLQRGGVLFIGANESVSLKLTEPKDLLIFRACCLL
# PMI act hi M6P = increases human PMI activity with near-saturating mannose 6-phosphate. coupled PMI enzyme assay, resazurin fluorescence, 20 min; stronger effect = higher value; 1 = untreated enzyme, 0 = substrate-free blank. activation factor at 20 µM. 190,000 compounds, 0.34% hits. AID 1216;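 active = activation factor of 2 or more at 20 µM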
#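 assay system = human phosphomannose isomerase with PGI, G6PDH, diaphorase coupling enzymes | quantity = 15 ng/mL PMI | incubation = enzyme reaction with compound 20 min at room temperature | medium = HEPES pH 7.4 buffer with MgCl2 and Tween-20 | compound dosing = one concentration, 20 µM, in 1% DMSO | measured by = Diaphorase-driven resazurin-to-resorufin fluorescence, excitation 544, emission 590 nm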
# Calpain2 inh = calpain II (pig) inhibition. purified calpain II, fluorogenic peptide substrate, 30 min. inhibition, % at 16 µM. 220,000 compounds, 0.37% hits. AID 1236;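 active = inhibition above about 50%, limit read from the data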
# Lmaj promast = reduces viability of Leishmania major promastigotes | resazurin fluorescence viability | inhibition, % at 10 µM | 200,000 compounds, 9% hits | AID 1063; in the data active = inhibition above about 50%;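 note: promastigotes grown with compound for 44 hours at 28 °C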
# WT yeast gro inh = growth inhibition of WT yeast, mitochondrial fusion screen; mitochondrial fusion phenotypic screen, WT strain; 190,000 compounds, 2.1% hits; inhibition, % at 10 µM; AID 1362; in the data active = inhibition above about 58%; tested in S. cerevisiae
# Rad51 HR inh = Rad51 (human) homologous recombination inhibition. Q06609. hRad51 DNA strand exchange, fluorescence dequenching. inhibition, % at 10 µM. 200,000 compounds, 0.085% hits;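 active = inhibition above 40% at the single screening dose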;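 note: 0% = DMSO control wells and 100% = blanks with heterologous ssDNA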
#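 Assay system: Human Rad51 nucleoprotein filaments preassembled on unlabelled ssDNA | Reagent: Donor/quencher-labelled 47-bp dsDNA substrate | Doses: One concentration, 10 µM final | Times: 37 °C 15-min filament assembly, 30-min compound preincubation, 15-min exchange | Technique: Fluorescein emission 520 nm, excitation 485 nm | Benchmarks: Plate control and blank wells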
# * marks the source's active call; other numbers are inactive results; . = no result given.
SMILES,PMI act,PMI act hi M6P,Calpain2 inh,Lmaj promast,WT yeast gro inh,Rad51 HR inh
CC1CCCN(CC(=O)Nc2ccc(S(=O)(=O)NC3CCCCC3)cc2)C1 (stereo not drawn),0.9,1,-20,32,98*,4
CCOc1ccccc1C1N=C(c2ccc(OC)cc2)CC(c2ccccc2O)N1 (stereo not drawn),0.9,0.9,-44,51*,20,-6
O=C(Nn1cnnc1)c1cc(-c2cccc(Br)c2)nc2ccccc12,.,.,-24,.,.,8
CCC1CSC(Nc2ccc(C(=O)/C=C/c3ccc(Br)cc3)cc2)=N1 (stereo not drawn),1,1,-25,98*,45,7
CN(Cc1ccccc1)C(=O)c1cccc(NC(=O)c2ccco2)c1,0.9,0.9,-8,100*,15,-10
COc1ccc(Oc2ccc(/C=C/C(=O)c3cccc(OC)c3)cc2[N+](=O)[O-])cc1,1,0.9,-21,100*,-23,.
CC[C@H]1CC2CN3CCc4c([nH]c5c([C@H]6C[C@H]7[C@H](CC)CN(C)[C@@H](Cc8c6[nH]c6ccccc86)[C@H]7C(=O)OC)c(OC)ccc45)C(C(=O)OC)(C2)C13,.,.,.,.,.,-2
CCN(CCn1cccn1)Cc1c(C(=O)N2CCCCCCC2)nc2ccc(Cl)cn12,1,1,-2,-3,-17,-2
COC(=O)CNc1cccc(C(F)(F)F)c1,1,1,-8,-8,-5,2
Cc1ccc(-n2cc(CNCCc3ncc(C)[nH]3)c(-c3ccc(F)cc3)n2)cc1,.,.,-32,100*,49,7
Cn1cnc(S(=O)(=O)Nc2ccc(OC(F)F)cc2)c1,.,.,10,.,.,0
O=C1CCC(/C=C/c2ccccc2)=NN1Cc1ccccc1,1.1,1.1,3,-5,9,10
O=C(Nc1cccnc1)c1cccs1,0.8,0.9,64*,-3,-11,5
CCCCCCCC(=O)NC1=NC(=O)C(C)(C)S1,.,.,22,.,.,14
Cc1ccccc1-n1nnnc1SCC(=O)NCC1CCCO1 (stereo not drawn),1.1,1,19,-1,3,-10
CSc1nc(Sc2ccccc2Cl)c2ccccc2n1,0.9,0.9,-17,-1,68*,-4
CS/C(N)=N/S(=O)(=O)c1ccc(NC(C)=O)cc1,.,.,6,.,.,-6
Cc1nc2ccccc2c(=O)n1NC(=O)c1ccccc1Cl,1,1,3,1,74*,0
CCNc1ccc(C(=O)Nc2ccc3nc(C)sc3c2)cc1[N+](=O)[O-],0.9,0.9,-30,5,6,4
C=CCn1c(NCc2ccc3c(c2)OCO3)nc2ccccc21,1,1,14,98*,0,-3
O=C(CNS(=O)(=O)c1ccccc1)Nc1cccc([N+](=O)[O-])c1,1,1,-11,3,5,11
CCN1C(=O)c2cccc3c(NC(=O)c4ccc5c(c4)OCCO5)ccc1c23,0.9,0.8,-288,-7,-4,-2
CCOc1cccc(-c2cc(C(=O)N3N=C(C)CC3(O)C(F)F)c3ccccc3n2)c1 (stereo not drawn),0.8,0.9,19,36,43,-9
CCCCCCCCNC(=O)/C(C#N)=C/c1ccccc1[N+](=O)[O-],0.8,0.8,-4,58*,68,3
CCOC(=O)C1=C(O)/C(=C/c2cccc(OC)c2O)N=C1C,0.9,0.5,-1,63*,5,9
COc1ccc(Nc2nc(NCC3CCCO3)nc(N)c2[N+](=O)[O-])cc1 (stereo not drawn),.,.,-10,.,.,18
O=C(N/N=C/c1c[nH]c2ccccc12)C1CC1(c1ccccc1)c1ccccc1 (stereo not drawn),0.8,0.9,6,17,81*,-7
CCN(c1cccc(C)c1)S(=O)(=O)c1ccc2c3c(cccc13)C(=O)N2,0.9,0.8,-35,99*,-8,6
COc1ccc(C(NC(=O)C(C)C)c2ccc3cccnc3c2O)cc1 (stereo not drawn),.,.,-22,.,.,5
